Assay results reported in ChEMBL document CHEMBL1821590, “Novel dihydropyrimidines and its pyrazole derivatives: synthesis and pharmacological screening” (Eur J Med Chem, 2011).
In brackets after ≈: the same amount, converted by molar mass.

What was measured:
Type in all cases: functional
[1] = Antioxidant activity assessed as nitric oxide radical scavenging activity after 150 mins
Outline: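 10 mM sodium nitroprusside (4 mL), PBS pH 7.4 (1 mL) and sample or ascorbic acid in DMSO (1 mL, 12.5–100 µg/mL), incubated 150 min at 25 °C. Nitrite detected with sulphanilic acid (5 min) then naphthylethylenediamine (30 min, diffused light). Read at […]. Triplicate. % inhibition = [1 − (Vt/Vc)] × 100. IC50 derived from it.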

[2] = Antioxidant activity assessed as hydrogen peroxide scavenging activity after 10 mins
Outline: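 H2O2 (20 mM) in PBS pH 7.4. 1 mL of sample or ascorbic acid in methanol (12.5–100 µg/mL) added to 2 mL H2O2 solution. A230 read after 10 min. % inhibition = [1 − (Vt/Vc)] × 100. Triplicate, averaged. IC50 derived from % inhibition across concentrations.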

[3] = Antioxidant activity assessed as inhibition of lipid peroxidation using egg lecithin liposomes incubated for 1 hr
Outline: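 Egg lecithin (3 mg/mL, phosphate buffer pH 7.4) sonicated 10 min to form liposomes. Sample or ascorbic acid (12.5–100 µg/mL) added. Peroxidation induced with FeCl3 and L-ascorbic acid, 1 h at 37 °C. Stopped with HCl/TCA/TBA/BHA, boiled 15 min, centrifuged, supernatant read at 532 nm. Triplicate. % inhibition vs control. IC50 derived.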

[4] = Antioxidant activity assessed as potassium ferricyanide ion reducing power after 20 mins
Outline: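 Oyaizu method. Samples or ascorbic acid in DMF (12.5–100 µg/mL) mixed with 0.2 M phosphate buffer pH 6.6 and 1% potassium ferricyanide, 20 min at 50 °C. 10% TCA added, centrifuged. Supernatant mixed with water and 0.1% FeCl3, read at 700 nm. % = [(Vt/Vc) − 1] × 100. IC50 derived.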

[5] = Antiinflammatory activity assessed as inhibition of albumin denaturation at 100 ug/ml by UV-visible spectrophotometry
Outline: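 Compounds dissolved in minimal DMF, diluted in PBS pH 7.4 (final DMF <2.5%). 1 mL test solution (100 µg/mL) plus 1 mL 1% albumin in PBS, 15 min at 27 ± 1 °C, then heated 10 min at 60 ± 1 °C. After cooling, turbidity read at 660 nm. % inhibition = [(Vt/Vc) − 1] × 100 against a no-drug control. Triplicate, averaged. Diclofenac standard.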

Metaphire posthuma [6] = experiment: Anthelmintic activity against Pheretima posthuma assessed as time taken for complete parasite paralysis at 0.1% w/v
Outline: (§1)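 Earthworms (Pheretima posthuma) exposed to test solutions at 0.1, 0.2 and 0.5% w/v; time in minutes to complete paralysis (worms motionless) recorded. Albendazole as standard. Mean of three determinations ± S.D.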

Metaphire posthuma [7] = experiment: Anthelmintic activity against Pheretima posthuma assessed as time taken for complete parasite paralysis at 0.2% w/v; outline: as §1
Metaphire posthuma [8] = experiment: Anthelmintic activity against Pheretima posthuma assessed as time taken for complete parasite paralysis at 0.5% w/v; outline: as §1
Metaphire posthuma [9] = experiment: Anthelmintic activity against Pheretima posthuma assessed as time taken for parasite death at 0.1% w/v
Outline: (§2)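 Earthworms (Pheretima posthuma, spelled Perituma posthuma in text) exposed to test compounds at 0.1, 0.2 and 0.5% w/v. Albendazole served as standard, with an untreated control. Paralysis was recorded as the time until worms became motionless, then time to death was recorded, in minutes. Each value is the mean of three determinations with S.D.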

Metaphire posthuma [10] = experiment: Anthelmintic activity against Pheretima posthuma assessed as time taken for parasite death at 0.2% w/v; outline: as §2
Metaphire posthuma [11] = experiment: Anthelmintic activity against Pheretima posthuma assessed as time taken for parasite death at 0.5% w/v; outline: as §2
Escherichia coli [12] = experiment: Antimicrobial activity against Escherichia coli at 25 ug/ml by agar plate diffusion technique; details: read-out: IZ
Outline: (§3)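 Agar plate diffusion against E. coli, P. aeruginosa, S. aureus and B. subtilis, with compounds at 25, 50 and 100 µg/mL. Streptomycin as standard.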

Escherichia coli [13] = experiment: Antimicrobial activity against Escherichia coli at 50 ug/ml by agar plate diffusion technique; details: read-out: IZ; outline: as §3
Escherichia coli [14] = experiment: Antimicrobial activity against Escherichia coli at 100 ug/ml by agar plate diffusion technique; details: read-out: IZ; outline: as §3
Pseudomonas aeruginosa [15] = experiment: Antimicrobial activity against Pseudomonas aeruginosa at 25 ug/ml by agar plate diffusion technique; details: read-out: IZ; outline: as §3
Pseudomonas aeruginosa [16] = experiment: Antimicrobial activity against Pseudomonas aeruginosa at 50 ug/ml by agar plate diffusion technique; details: read-out: IZ; outline: as §3
Pseudomonas aeruginosa [17] = experiment: Antimicrobial activity against Pseudomonas aeruginosa at 100 ug/ml by agar plate diffusion technique; details: read-out: IZ; outline: as §3
Bacillus subtilis [18] = experiment: Antimicrobial activity against Bacillus subtilis at 25 ug/ml by agar plate diffusion technique; details: read-out: IZ; outline: as §3
Bacillus subtilis [19] = experiment: Antimicrobial activity against Bacillus subtilis at 50 ug/ml by agar plate diffusion technique; details: read-out: IZ; outline: as §3
Bacillus subtilis [20] = experiment: Antimicrobial activity against Bacillus subtilis at 100 ug/ml by agar plate diffusion technique; details: read-out: IZ; outline: as §3
Staphylococcus aureus [21] = experiment: Antimicrobial activity against Staphylococcus aureus at 25 ug/ml by agar plate diffusion technique; details: read-out: IZ; outline: as §3
Staphylococcus aureus [22] = experiment: Antimicrobial activity against Staphylococcus aureus at 50 ug/ml by agar plate diffusion technique; details: read-out: IZ; outline: as §3
Staphylococcus aureus [23] = experiment: Antimicrobial activity against Staphylococcus aureus at 100 ug/ml by agar plate diffusion technique; details: read-out: IZ; outline: as §3
Candida albicans [24] = experiment: Antimicrobial activity against Candida albicans at 25 ug/ml by paper disc method; details: read-out: IZ
Outline: (§4)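 Paper disc method against A. niger and C. albicans, with compounds at 25, 50 and 100 µg/mL. Amphotericin-B as standard.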

Candida albicans [25] = experiment: Antimicrobial activity against Candida albicans at 50 ug/ml by paper disc method; details: read-out: IZ; outline: as §4
Candida albicans [26] = experiment: Antimicrobial activity against Candida albicans at 100 ug/ml by paper disc method; details: read-out: IZ; outline: as §4
Aspergillus niger [27] = experiment: Antimicrobial activity against Aspergillus niger at 25 ug/ml by paper disc method; details: read-out: IZ; outline: as §4
Aspergillus niger [28] = experiment: Antimicrobial activity against Aspergillus niger at 50 ug/ml by paper disc method; details: read-out: IZ; outline: as §4
Aspergillus niger [29] = experiment: Antimicrobial activity against Aspergillus niger at 100 ug/ml by paper disc method; details: read-out: IZ; outline: as §4

| Structure (SMILES) | IC50 [1] [µg/mL] | IC50 [2] [µg/mL] | IC50 [3] [µg/mL] | IC50 [4] [µg/mL] | inhibition [5] [%] | Time (Metaphire posthuma [6]) [min] | Time (Metaphire posthuma [7]) [min] | Time (Metaphire posthuma [8]) [min] | Time (Metaphire posthuma [9]) [min] | Time (Metaphire posthuma [10]) [min] | Time (Metaphire posthuma [11]) [min] | zone of inhibition at 25 µg/mL (Escherichia coli [12]) [mm] | zone of inhibition at 50 µg/mL (Escherichia coli [13]) [mm] | zone of inhibition at 100 µg/mL (Escherichia coli [14]) [mm] | zone of inhibition at 25 µg/mL (Pseudomonas aeruginosa [15]) [mm] | zone of inhibition at 50 µg/mL (Pseudomonas aeruginosa [16]) [mm] | zone of inhibition at 100 µg/mL (Pseudomonas aeruginosa [17]) [mm] | zone of inhibition at 25 µg/mL (Bacillus subtilis [18]) [mm] | zone of inhibition at 50 µg/mL (Bacillus subtilis [19]) [mm] | zone of inhibition at 100 µg/mL (Bacillus subtilis [20]) [mm] | further results |
| --- | --- | --- | --- | --- | --- | --- | --- | --- | --- | --- | --- | --- | --- | --- | --- | --- | --- | --- | --- | --- | --- |
| CSc1nc(-c2ccc(Cl)cc2)c(C#N)c(=O)n1C | 71 (≈ 243 µM) | 56 (≈ 192 µM) | 54 (≈ 185 µM) | 64 (≈ 219 µM) | 79.1 | 48.15 | 39.29 | 40.51 | 60.96 | 57.38 | 55.12 | 7.08 | 9.82 | 11.7 | 8.85 | 9.62 | 11.9 | 13.8 | 18.1 | 27.3 | zone of inhibition at 25 µg/mL (Staphylococcus aureus [21]): 9.68 mm; zone of inhibition at 50 µg/mL (Staphylococcus aureus [22]): 11.7 mm; zone of inhibition at 100 µg/mL (Staphylococcus aureus [23]): 15.8 mm; zone of inhibition at 25 µg/mL (Candida albicans [24]): 9.27 mm; zone of inhibition at 50 µg/mL (Candida albicans [25]): 13.8 mm; zone of inhibition at 100 µg/mL (Candida albicans [26]): 18.4 mm; zone of inhibition at 25 µg/mL (Aspergillus niger [27]): 9.92 mm; zone of inhibition at 50 µg/mL (Aspergillus niger [28]): 11 mm; zone of inhibition at 100 µg/mL (Aspergillus niger [29]): 18.7 mm |
| CCOC(=O)c1cnn(-c2nc(-c3cccs3)c(C#N)c(=O)n2C)c1N | 98 (≈ 265 µM) | 109 (≈ 294 µM) | 97 (≈ 262 µM) | 79 (≈ 213 µM) | 44.6 | 42.48 | 40.12 | 43.59 | 47.38 | 49.67 | 47.44 | 12.5 | 13.1 | 16.1 | 9.67 | 12.7 | 18.8 | 12.9 | 15.1 | 18.7 | zone of inhibition at 25 µg/mL (Staphylococcus aureus [21]): 11.8 mm; zone of inhibition at 50 µg/mL (Staphylococcus aureus [22]): 12.2 mm; zone of inhibition at 100 µg/mL (Staphylococcus aureus [23]): 16.5 mm; zone of inhibition at 25 µg/mL (Candida albicans [24]): 9.1 mm; zone of inhibition at 50 µg/mL (Candida albicans [25]): 13.8 mm; zone of inhibition at 100 µg/mL (Candida albicans [26]): 21.5 mm; zone of inhibition at 25 µg/mL (Aspergillus niger [27]): 12.1 mm; zone of inhibition at 50 µg/mL (Aspergillus niger [28]): 15.8 mm; zone of inhibition at 100 µg/mL (Aspergillus niger [29]): 22.1 mm |
| CCOC(=O)c1cnn(-c2nc(-c3ccccc3Cl)c(C#N)c(=O)n2C)c1N | 93 (≈ 233 µM) | 98 (≈ 246 µM) | 102 (≈ 256 µM) | 78 (≈ 196 µM) | 74.2 | 58.08 | 42.05 | 46.18 | 72.26 | 57.5 | 51.7 | 13.2 | 20.5 | 26.9 | 12.2 | 16.3 | 23.9 | 13.4 | 17.2 | 26.2 | zone of inhibition at 25 µg/mL (Staphylococcus aureus [21]): 14.6 mm; zone of inhibition at 50 µg/mL (Staphylococcus aureus [22]): 18.3 mm; zone of inhibition at 100 µg/mL (Staphylococcus aureus [23]): 24.3 mm; zone of inhibition at 25 µg/mL (Candida albicans [24]): 11.5 mm; zone of inhibition at 50 µg/mL (Candida albicans [25]): 14.9 mm; zone of inhibition at 100 µg/mL (Candida albicans [26]): 20.2 mm; zone of inhibition at 25 µg/mL (Aspergillus niger [27]): 12.2 mm; zone of inhibition at 50 µg/mL (Aspergillus niger [28]): 15.1 mm; zone of inhibition at 100 µg/mL (Aspergillus niger [29]): 22.4 mm |
